The results in this text go back to ChEMBL document CHEMBL4513216, “Probing the Open Global Health Chemical Diversity Library for Multistage-Active Starting Points for Next-Generation Antimalarials” (ACS Infect Dis, 2020).

The data set is described as follows: Toxicity liver stage against HepG2, at 10uM. The data set is classed as cell-based. Also on record: test concentration 10 uM, cell line HepG2-A16-CD81EGFP. As to conditions: human, HepG2-A16-CD81EGFP cells; read-out: INHIBITION
An outline of the steps:
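Uninfected HepG2-A16-CD81EGFP cells, 3 × 10^3 per well, 1536-well, plated on prespotted compound at 10 μM final, parasite-free screening media added to match infected plates; puromycin 10 μM positive, DMSO 0.5% negative; run in parallel with 48 h PbLuc assay at 37 °C, 5% CO2; viability by CellTiter-Glo luminescence, normalized to controls.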
On to `COc1ccc(CN2CC[C@H](c3nc4cccc(C(N)=O)c4[nH]3)C2)cc1`, for which the cytotoxicity at 10 µM was determined as 12.1%.
In the case of `COc1ccc(Cl)cc1C(=O)NCC1CCN(C(=O)c2ccoc2)CC1`, the cytotoxicity at 10 µM turned out to be 10.1%.
Take `CS(=O)(=O)NCCn1ccc(-c2cccs2)n1`: the cytotoxicity at 10 µM stood at 1.43%.
Consider `CC(C)C(=O)N1CCC2(CC1)[C@@H]1CN(C(=O)N(C)C)C[C@@H]1C(=O)N2C`, for which the cytotoxicity at 10 µM came out at 1.76%.
Turning to `O=C(C1CCCCC1)N1C[C@@H]2CCNC[C@@H]21`, the cytotoxicity at 10 µM came to 3.47%.
On to `COc1ccc(C[C@H]2CN(C(=O)c3cscn3)CC[C@@H]2OC)cc1`, for which the cytotoxicity at 10 µM was determined as 7.71%.
Under `O=C(C1CCOC1)N1CCC2(CCNCC2)C1` (stereo not drawn) stands 7.62%; under `N#CCC(=O)NCc1nnc2n1CCN(Cc1ccco1)C2`, -139%; under `O=C(c1ccco1)N1CCOCC2(C1)CN(c1ccccn1)C(=O)CO2` (stereo not drawn), 3.16%.
For `CCCOc1cccc(C(=O)Oc2cc(=O)n3cccc(C)c3n2)c1`, the cytotoxicity at 10 µM was 12.1%.
Next, `CC(C)CN1CCn2c(nc3cc(C(=O)NC(C)C)ccc32)C1`: 0.889%; `C=C/C=c1\c(=C/C)oc2c(NCc3ccccc3)nc(CC)nc12`: 10.4%.
`CCc1cc(OC)c(OC)cc1C(=O)Nc1cccnc1`: the cytotoxicity at 10 µM amounted to 4.94%.
On to `Cc1nn(C)c2c(N3CCSCC3)nc(C3CC3)nc12`, for which the cytotoxicity at 10 µM was 7.29%.
On to `COc1cc(NCc2ccc(Cl)cc2)c(-c2nn[nH]n2)cc1OC`, for which the cytotoxicity at 10 µM stood at 10.1%.
Next, `CCNC(=O)[C@@H]1CN(Cc2ccccc2)C[C@H]1C(=O)c1ccc(F)cc1`: 3.38%.
For the molecule `O=C(Nc1ccc(F)cc1)N1CCC(CO)(Nc2ccccc2)CC1`, the cytotoxicity at 10 µM was found to be 2.94%.
Next, `O=C(NCCO)NC(c1ccccc1)c1ccc2c(c1)CCCO2` (stereo not drawn): 2.73%.
`O=C(Cc1ccn[nH]1)Nc1cncc(Br)c1O`: the cytotoxicity at 10 µM is -3.93%.
Consider `CC(C(=O)Nc1nccs1)N(C)Cc1cccc(C#N)c1` (stereo not drawn), for which the cytotoxicity at 10 µM stood at 1.88%.
Under `CCOc1ccccc1CCC(=O)Nc1c(C)nn(C)c1C` stands -3.91%; under `O=C1CCCN1CCN1CCC(c2ccn[nH]2)CC1`, 11.3%.
Next, `CC(NC(=O)CN1CCN(c2cccc(Cl)c2)CC1)c1ccco1` (stereo not drawn): -11.1%.
`Cc1nc2n(n1)CC(NCc1nnc(C(C)(C)C)o1)CC2` (stereo not drawn): the cytotoxicity at 10 µM is -5.23%.
As for `CCc1nc(C(=O)N2CCOCC2CC(=O)c2ccccc2)c[nH]1` (stereo not drawn), the cytotoxicity at 10 µM is -0.613%.
With `Cn1ccc(CN2CCCC(CNS(C)(=O)=O)C2)cc1=O` (stereo not drawn), the cytotoxicity at 10 µM worked out at 9.31%.
As to `CC(=O)NCCCSC1CCCN(c2ccccc2Cl)C1=O` (stereo not drawn), the cytotoxicity at 10 µM was -0.5%.
As for `CCOc1cc(CNCC2CN(C3CC3)CCO2)ccc1OC` (stereo not drawn), the cytotoxicity at 10 µM is -5.95%.
For the molecule `CCN(CC)C(=O)C1CCN(C(=O)Nc2cccnc2OC)CC1`, the cytotoxicity at 10 µM turned out to be 19%.
For the molecule `Cc1cc(C)c(S(=O)(=O)NCCC(=O)NCc2ccoc2)c(C)c1`, the cytotoxicity at 10 µM was found to be 4.05%.
In the case of `CC(O)CN1CCN(C(=O)c2ccnc(N(C)C)c2)CC1` (stereo not drawn), the cytotoxicity at 10 µM worked out at 4.37%.
Take `CCCN1CCN(S(=O)(=O)c2ncn(C)c2Cl)CC1`: the cytotoxicity at 10 µM worked out at 9.97%.
For `O=C(c1ccc(O)c(Cl)c1)N1CCN(c2nccs2)CC1`, the cytotoxicity at 10 µM is -10.3%.
For `Cc1nn(C)c(C)c1CNCc1cccnc1N1CCOCC1`, the cytotoxicity at 10 µM was -138%.
With `CC(C)C(C#N)N1CCN(Cc2nccn2CC(F)(F)F)CC1` (stereo not drawn), the cytotoxicity at 10 µM turned out to be 0.172%.
As to `COc1ccc(C)c2c1N(C(=O)c1cnc3onc(C)c3c1)CCC2`, the cytotoxicity at 10 µM is -1.67%.
For `O=C(CN(CC(O)c1ccc(F)cc1)C1CC1)NC1CCOCC1` (stereo not drawn), the cytotoxicity at 10 µM came to 0.0428%.
As for `CCS(=O)(=O)CCN(C)C(=O)NC(C)c1ccc(C)s1` (stereo not drawn), the cytotoxicity at 10 µM was -9.02%.
Consider `Cc1ccc(NC(=O)N(CCO)CCO)c(OCc2ccccc2)c1`, for which the cytotoxicity at 10 µM is 18.4%.
Take `Cc1nnc(Cn2cc(I)cc(C)c2=O)o1`: the cytotoxicity at 10 µM is 0.0894%.
Turning to `CN1C(=O)CCN(C(=O)C2CCCCC2)c2ccccc21`, the cytotoxicity at 10 µM is 20.8%.
Next, `COCCN1CCC(CNC(=O)C2(C#N)CCCCC2)CC1`: -11.1%; `CS(=O)(=O)CCCNC1(c2cccc(Cl)c2)CCCC1`: 0.245%.
As for `CC(C)N(C)CC(=O)N(C)Cc1nc(C(F)(F)F)cs1`, the cytotoxicity at 10 µM is -2.96%.
As for `COC(=O)CCN1CCCC1c1ccccc1Cl` (stereo not drawn), the cytotoxicity at 10 µM turned out to be 19.6%.
`O=C(NCC1CC1)C1=NOC2(CCN(S(=O)(=O)Cc3ccccc3)C2)C1` (stereo not drawn): the cytotoxicity at 10 µM is -2.1%.
On to `O=C(c1ccc[nH]1)N1CCC2(CC1)CC(Oc1cccnc1)CO2` (stereo not drawn), for which the cytotoxicity at 10 µM is -7.69%.
Turning to `COC[C@@H]1CC[C@H]2[C@H](CCN2S(=O)(=O)c2cccc(C)c2)O1`, the cytotoxicity at 10 µM was determined as 3.29%.
In the case of `Cc1c(C(C)NC2CCOCC2)cnn1-c1ccc(F)cc1F` (stereo not drawn), the cytotoxicity at 10 µM is -8.87%.
`Cc1cc(C)c2nc(C)cc(C(=O)N3CC(O)CO3)c2c1` (stereo not drawn): the cytotoxicity at 10 µM came to 16.5%.
Consider `CNS(=O)(=O)CCn1cc(-c2ccc(OC)c(OC)c2)nn1`, for which the cytotoxicity at 10 µM came out at 1.9%.
Next, `CCc1nccn1CCC(=O)N1CC[C@@H](c2sccc2C)[C@H](O)C1`: -6.04%; `C/C=C(\C)CN1C[C@@H](NC(=O)c2ccc(O)c(Cl)c2)C[C@H]1C(=O)NCC`: 9.23%.
Consider `CCNC(=O)[C@@H]1C[C@H](NC(=O)c2cncnc2C)CN1Cc1ccsc1`, for which the cytotoxicity at 10 µM was 2.12%.
Turning to `Cc1cc(C(=O)NC2CCCCNC2=O)c(=O)[nH]c1C` (stereo not drawn), the cytotoxicity at 10 µM was -3.35%.
In the case of `CCCc1nc(NC2(COC)CCCC2)c2cnn(C)c2n1`, the cytotoxicity at 10 µM was -1.43%.
Regarding `CCn1cnc(NC(=O)N2CCCC(c3ccccc3)CC2)n1` (stereo not drawn), the cytotoxicity at 10 µM amounted to 2.7%.
Turning to `CC(C)(C)CN1CCCC(O)(CN2CCc3[nH]ncc3C2)C1=O` (stereo not drawn), the cytotoxicity at 10 µM is -5.14%.
As to `CN(C)CCNC(=O)c1ccc(OC2CCN(C3CCC3)CC2)c(Cl)c1`, the cytotoxicity at 10 µM is -5.89%.
Turning to `COc1ccc(-n2c(SCC(=O)O)nnc2-c2cn[nH]c2)cc1`, the cytotoxicity at 10 µM was -4.59%.
Next, `CCc1cc(N[C@H](C(N)=O)[C@@H](C)CC)n2nccc2n1`: 2.99%; `CCn1ccc(CN(C)C(=O)CSc2nnc(N)s2)n1`: 3.45%; `OC1CCN(CCCNc2ncccn2)CC1`: 2.68%.
On to `CN(C)c1nc2c(c(N3CCC(O)CC3)n1)CN(CC(C)(C)C)CC2`, for which the cytotoxicity at 10 µM amounted to 7.5%.
In the case of `COc1cccc(CC2(C(=O)O)CCN(c3nccs3)CC2)c1`, the cytotoxicity at 10 µM was -9.59%.
Under `Fc1ccc(C2(CNCC(F)F)CCOC2)cc1` (stereo not drawn) stands -152%.
For `CCN(CC)C(=O)C1CCCN(CC(=O)Nc2c(C)nn(CC)c2C)C1` (stereo not drawn), the cytotoxicity at 10 µM stood at 2.13%.
Turning to `Cc1nc(N2CCCC(C)C2)nc2cc(S(C)(=O)=O)ccc12` (stereo not drawn), the cytotoxicity at 10 µM was -24.2%.
As for `CN(CC1COCCO1)c1ncnc2cc(F)ccc12` (stereo not drawn), the cytotoxicity at 10 µM was found to be 0.613%.
As to `Cc1nc(CCNC(=O)C2CC(=O)N(C(C)C)C2)sc1C` (stereo not drawn), the cytotoxicity at 10 µM was -14%.
Next, `Cc1cccc(N2CCN(C(=O)C3CC4(CCNCC4)CN3)CC2)n1` (stereo not drawn): -4.27%; `O=C(Cc1n[nH]c(-c2cncc(Br)c2)n1)NCc1ccccn1`: -1.39%.
With `Cn1cc(-c2ccnc(NCC3CC3)n2)cn1`, the cytotoxicity at 10 µM is -134%.
Consider `O=c1cc(C2CCNCC2)nc(CCCc2ccccc2)[nH]1`, for which the cytotoxicity at 10 µM was 2.03%.
With `Cc1ccc(CN2CCN(CC3CC3)[C@@H]3CS(=O)(=O)C[C@@H]32)cc1C`, the cytotoxicity at 10 µM amounted to 25.4%.
In the case of `COc1ccc(C2CC(=O)Nc3c2nc2n3CCCC2)cc1OC` (stereo not drawn), the cytotoxicity at 10 µM is -8.41%.
On to `Cc1cc(C)nc(N2Cc3cnn(Cc4ccc(F)cc4)c3C2)n1`, for which the cytotoxicity at 10 µM turned out to be 25.2%.
On to `Cc1nc(C)n(C2CCCN(C(=O)COc3cccc(C#N)c3)C2)n1` (stereo not drawn), for which the cytotoxicity at 10 µM came to 1.08%.
As to `Cc1cccc(-c2nc(C)nn2CC(=O)NC(C)C)c1`, the cytotoxicity at 10 µM stood at 8.22%.
Take `Cc1nc(CN2CCCC(NCc3csc(C(C)(C)C)n3)C2)no1` (stereo not drawn): the cytotoxicity at 10 µM stood at 0.238%.
Under `c1cnn(CC2CCCN2Cc2noc(C3CC3)n2)c1` (stereo not drawn) stands 1.46%.
Turning to `CC(NC(=O)CCn1cccn1)c1ccc2c(c1)OCCO2` (stereo not drawn), the cytotoxicity at 10 µM is -7.79%.
Under `Cc1nccc(C(=O)N2CCCC2c2noc(C(C)C)n2)n1` (stereo not drawn) stands -16.4%; under `c1cc(-c2nc(CN3CCc4c(ncn4C4CC4)C3)cs2)cs1`, -4.25%.
In the case of `c1cncc(-c2noc(CN3CCc4cncnc4C3)n2)c1`, the cytotoxicity at 10 µM is -3.39%.
As to `Cc1nc(C2CCCN2CCCS(N)(=O)=O)no1` (stereo not drawn), the cytotoxicity at 10 µM is -10.3%.
Under `CCN(CC1CCOC1)C(=O)Nc1ccc(OC)nc1` (stereo not drawn) stands -4.2%; under `OC(COCc1ccccc1Cl)CN1CC(n2cccn2)C1` (stereo not drawn), -7.7%; under `CN1CCOC(CNCc2coc(-c3ccccc3)n2)C1` (stereo not drawn), -5.1%.
Take `Cc1cnn(CC2CCCN2C(=O)CCc2nc3ccccc3[nH]2)c1` (stereo not drawn): the cytotoxicity at 10 µM is -12.9%.
In the case of `CC(O)CNC(=O)NCc1cccnc1OC1CCCC1` (stereo not drawn), the cytotoxicity at 10 µM was 2.29%.
As for `Cc1nn(C)c(N(C)C)c1CNCc1ccccc1Cn1cncn1`, the cytotoxicity at 10 µM came out at 3.85%.
Take `O=C(C1CCC1)N1CCC2(CCCN2CC2CC2)CC1`: the cytotoxicity at 10 µM is -2.45%.
For the molecule `CN1CCOCC12CCN(C(=O)C1CCC1)CC2`, the cytotoxicity at 10 µM is 0.64%.
Next, `Cc1ccc2c(c1)C(NC(=O)N(C)C)CC21CCN(CC2CC2)CC1` (stereo not drawn): 4.44%; `Cc1cccc(N2CCc3ncc(CNS(C)(=O)=O)n3CC2)n1`: 8.39%; `CCN(C)c1ncnc2c1CCN(Cc1ccc(F)cc1)CC2`: 3.1%.
Take `O=c1cc(Cn2cncn2)nc2n1CCCN(Cc1ccc(F)cc1)C2`: the cytotoxicity at 10 µM turned out to be 4.43%.
